Data reported in ChEMBL document CHEMBL1122668, “Synthesis, conformational analysis, and antiarrhythmic properties of 7-benzyl-3-thia-7-azabicyclo[3.3.1]nonan-9-one, 7-benzyl-3-thia-7-azabicyclo[3.3.1]nonane hydroperchlorate, and 7-benzyl-9-phenyl-3-thia-7-azabicyclo[3.3.1]nonan-9-ol hydroperchlorate and derivatives: single-crystal X-ray …” (1984).
The source made the active and inactive calls. No cut-off for these calls is given here.

Experiments:
[1] = species on record: Canis familiaris; assay: Compound was tested for mean blood pressure on induced Ventricular Tachycardia (VT); type: functional, Canis lupus familiaris
Outline: (§1)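 Dogs with 24-h myocardial infarction under iv sodium pentobarbital (30 mg/kg), six per agent. Drug given as an iv bolus in 50% ethanol at 3 and 6 mg/kg; the reference agent was given iv at 2, 4 and 6 mg/kg. Sustained VT was induced by three paced ventricular beats at 240–390/min, with pacing retried up to 420/min after dosing. Read-outs were VT rate, abolition count and continuous mean arterial pressure.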

[2] = Compound was evaluated for abolition of ventricular tachycardia (Number/total); 0/6.; type: functional, tissue-based; conditions: Cardiac ventricle
[3] = species on record: Canis familiaris; assay: Effect of compound on rate of induced ventricular tachycardia (VT) in dog; type: functional, Canis lupus familiaris, Cardiac ventricle; outline: as §1
[4] = species on record: Canis familiaris; assay: Increase in mean blood pressure on Ventricular Tachycardia (VT); (SL-Slight); type: functional, Canis lupus familiaris
Outline: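 Pentobarbital-anesthetized dogs with infarction, given the drug intravenously. Mean arterial blood pressure was monitored continuously during ventricular tachycardia induced by three paced ventricular beats.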

[5] = species on record: Canis familiaris; assay: Effect of compound on myocardial conduction normal (A-V, I-V); […]; type: functional, organism-based; conditions: Canis lupus familiaris; Myocardium
Outline: (§2)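 Pentobarbital-anesthetized dogs (30 mg/kg iv) with 24-h myocardial infarction, heart exposed by left thoracotomy. Recordings: lead II ECG, His bundle electrogram, and endocardial and epicardial electrodes over the infarct (abnormal tissue) plus a noninfarcted posterior epicardial reference (normal tissue). Atrial pacing from 180/min up to second-degree A-V block, before and after iv drug. Read-outs: intra-atrial, A-V nodal, His-Purkinje and ventricular conduction.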

[6] = species on record: Canis familiaris; assay: Effect of compound on myocardial conduction abnormal; +++ = marked decrease; type: functional, organism-based; conditions: Canis lupus familiaris; Myocardium; outline: as §2
[7] = species on record: Canis familiaris; assay: Compound was evaluated for abolition of ventricular tachycardia (Number/total);+ = slight degree; type: functional, organism-based; conditions: Canis lupus familiaris; Cardiac ventricle
Outline: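 Dogs with 24-h myocardial infarction, anesthetized with 30 mg/kg iv sodium pentobarbital and given a left thoracotomy. Sustained ventricular tachycardia induced by three paced ventricular beats at 240–390/min. Compound given iv as a bolus in 50% ethanol. Pacing induction attempts repeated after dosing, up to 420/min. Abolition scored as number of dogs/total, with mean arterial pressure monitored.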

[8] = species on record: Canis familiaris; assay: Effect of compound on myocardial conduction normal (A-V, I-V); No change.; type: functional, organism-based; conditions: Canis lupus familiaris; Myocardium
[9] = species on record: Canis familiaris; assay: Effect of compound on myocardial conduction abnormal; ++ = moderate decrease; type: functional, organism-based; conditions: Canis lupus familiaris; Myocardium
[10] = species on record: Canis familiaris; assay: Compound was evaluated for abolition of ventricular tachycardia (Number/total); + = slight degree; type: functional, organism-based; conditions: Canis lupus familiaris; Cardiac ventricle
[11] = species on record: Canis familiaris; assay: Effect of compound on myocardial conduction abnormal; No change.; type: functional, organism-based; conditions: Canis lupus familiaris; Myocardium

For `CCN(CC)CC(=O)Nc1c(C)cccc1C` [LIDOCAINE], which Mean blood pressure [1] is on record?
The Mean blood pressure was 95 mmHg.

And the Ratio [2]?
Its Ratio is “inactive”.

What about the Rate [3] of the same compound?
The Rate was 315.

With `OC1(c2ccccc2)C2CSCC1CN(Cc1ccccc1)C2.[O-][Cl+3]([O-])([O-])O` (stereo not given) as the compound, how does the Mean blood pressure [4] read?
Its Mean blood pressure is under 10%.

And the Effect [5]?
Its Effect is “marked decrease”.

What about the Effect [6] of the same compound?
Its Effect is “marked decrease”.

What about the Abolition [7] of the same compound?
The Abolition was “slight degree”.

Which Mean blood pressure [4] does the source give for `O=C1C2CSCC1CN(Cc1ccccc1)C2` [listing 1 of 2 here] here?
Its Mean blood pressure is under 10%.

For `O=C1C2CSCC1CN(Cc1ccccc1)C2.[O-][Cl+3]([O-])([O-])O`, which Mean blood pressure [4] is on record?
The Mean blood pressure was 15%.

With `O=C1C2CSCC1CN(Cc1ccccc1)C2` [listing 2 of 2 here] as the compound, how does the “Change in myocardial conduction” value [8] read?
The value was “inactive”.

What about the Effect [9] of the same compound?
The Effect was “moderate decrease”.

What about the Abolition [10] of the same compound?
The Abolition was “slight degree”.

What about the “Change in myocardial conduction” value [11] of the same compound?
The value was “inactive”.

Which results are given for `[O-][Cl+3]([O-])([O-])O.c1ccc(CN2CC3CSCC(C3)C2)cc1`?
Mean blood pressure [1]: 112 mmHg; Rate [3]: 250
